Bioassay records deposited in PubChem BioAssay by several laboratories.
Most compounds without a hit are left out; they make up all but 1.7% or so of the library.
HNF4A DNA FP = change in binding of human HNF4 alpha to DNA | activity change, % at 10 µM | P41235 | 0.3% of 360,000 active | HNF4a-FITC DNA binding, fluorescence polarization, 1 h; in the data active means activity change above about 30%, passing the limit was not always enough
TPT1 inhibitor = C. albicans TPT1 enzyme inhibition | 0.81% of 300,000 active | recombinant caTPT1, FP RNA substrate dephosphorylation | AID 1962 | inhibition, % at 5 µM;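 active means inhibition above the mean of all tested compounds plus 3 SD, set per screening campaign, cut at about 24% in these data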;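 further: plate controls were DMSO alone for no effect and ferristatin control at 100 nM for full effect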
CSN deneddyl inh = inhibitors of human CSN-mediated cullin deneddylation; Purified CSN, SCF-Nedd8-OG deneddylation, fluorescence polarization; inhibition, % at 12.5 µM; 0.38% of 360,000 active; AID 651999;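 active means pattern-corrected inhibition above about 35%, with an unprinted fluorescence ratio check between 0.5 and 1.5, limit read from the data, passing the limit was not always enough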;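 further: 0% = enzyme with substrate and 100% = substrate without enzyme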
Target sequence (Q92905 whole entry, looked up, one chain of several): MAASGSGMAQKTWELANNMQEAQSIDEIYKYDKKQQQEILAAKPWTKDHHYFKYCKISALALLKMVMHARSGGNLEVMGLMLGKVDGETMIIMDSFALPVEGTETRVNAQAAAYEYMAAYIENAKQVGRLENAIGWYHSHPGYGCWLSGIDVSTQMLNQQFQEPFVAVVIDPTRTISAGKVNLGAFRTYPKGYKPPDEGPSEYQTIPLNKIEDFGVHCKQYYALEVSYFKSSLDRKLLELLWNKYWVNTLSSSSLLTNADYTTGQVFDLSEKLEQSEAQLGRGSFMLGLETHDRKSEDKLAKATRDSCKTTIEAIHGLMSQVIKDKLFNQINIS
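test system = HEK293T-derived human Csn5 enzyme | amount = 0.24 nM Csn5 enzyme, final concentration | medium = Tris/NaCl/DTT buffer, pH 7.5 | schedule = 90 min reaction at room temperature | signal = FP | evaluation = inhibition of Csn5 cleavage, % | compound dosing = single dose of 12.5 µM compound with 0.25% DMSO | probe or stimulus = 10 nM SCFSkp2-Nedd8OG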
IDE cell activ = boosts human insulin-degrading enzyme activity in HEK cells; 0.073% of 340,000 active; activation, % at 5.96 µM; P14735; FAbeta-B cleavage, fluorescence polarization; 0% vehicle, 100% cell-free pure enzyme wells;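 active means activation above the mean of all tested compounds plus 3 SD, set per screening campaign, cut at about 17% in these data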
IDE cell inh = inhibitors of human insulin-degrading enzyme in cells; P14735; HEK cells, FAbetaB cleavage, fluorescence polarization; inhibition, % at 5.59 µM; 0.41% of 320,000 active; AID 434962;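 active means percent inhibition above the average of all tested compounds plus 3 SD, set per screening campaign, cut at about 16% in these data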;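 further: IDE supplied by intact live HEK cells; FP after avidin binding of uncleaved biotin substrate so inhibition keeps polarization high; 0% = DMSO wells and 100% = 60 µM reference IDE inhibitor Ii1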
Rpn11 block = blocks the human proteasome subunit Rpn11; O00487; human 26S proteasome, Ub4-pepOG fluorescence polarization; 20S core pre-blocked with epoxomicin; inhibition, % at 20 µM; 0.59% of 360,000 active;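 active means inhibition at 20 µM, scaled to each plate's controls, above about 33%, limit read from the data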
Rpn11 confirm = Rpn11 inhibition confirmation, single concentration | shares compounds with Rpn11 block | purified human 26S proteasome, Ub4-pepOG fluorescence polarization; proteasome pretreated with epoxomicin | inhibition, % at 20 µM | 29% of 1,900 active | AID 602318
MMP-2 counter = counter-screen for RPN11 inhibitors: inhibition of human MMP-2; inhibition, % at 20 µM; 4% of 1,900 active; recombinant MMP-2, FRET peptide cleavage fluorescence; shares compounds with Rpn11 block; AID 602330;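 further: human MMP-2 activated beforehand with APMA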
Thrombin inh = counter-screen for RPN11 inhibitors: inhibition of bovine thrombin. bovine thrombin cleavage of Ub4-pepOG, fluorescence polarization. inhibition, % at 20 µM. shares compounds with Rpn11 block. 13% of 1,900 active;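 active means mean inhibition at least 40% at 20 µM, or signal 3 deviations below plate average, so some actives read negative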;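 further: plate controls were thrombin with DMSO for no effect and buffer wells lacking thrombin for full effect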
Starred values were filed as active, the others as inactive; . = no result given; + = active, no number. Unless noted, no stated cut-off is given here; in the data, active means inhibition above about 40%; inactive means the rest.

SMILES | HNF4A DNA FP | TPT1 inhibitor | CSN deneddyl inh | IDE cell activ | IDE cell inh | Rpn11 block | Rpn11 confirm | MMP-2 counter | Thrombin inh
CCCC(=O)NC(c1cccs1)c1cc([N+](=O)[O-])c2cccnc2c1O (stereo not given) | 5 | -1 | 6 | 4 | 0 | 47* | 66* | 36 | -7
CC(C)c1ccc(N(CC(=O)N/N=C/c2ccc(OC3CSC3)cc2)S(=O)(=O)c2ccccc2)cc1 | -3 | -2 | -2 | 3 | 8 | 40* | -19 | -5 | -19
O=C(O)c1cc(O)ccc1O | -6 | . | -9 | 1 | . | 7 | . | . | .
COc1ccc(-c2coc3c(C)c4oc(=O)c(CCC(=O)O)c(C)c4cc23)cc1 | -1 | -2 | 2 | -2 | 4 | 1 | . | . | .
CC(=O)Nc1cccc(-c2ccnc3c2CC(C(=O)Nc2cccc(N(C)C)c2)O3)c1 (stereo not given) | -2 | . | -4 | . | . | 0 | . | . | .
COc1ccccc1/C=c1\sc2nc(-c3ccccc3OC)nn2c1=O | 0 | 3 | 8 | 8 | -2 | 6 | . | . | .
O=C(NN=C1c2ccccc2-c2ccccc21)c1ccccn1 | 1 | 0 | -3 | 0 | 0 | 94* | 60* | -28 | -14
CN(C)c1ccccc1-c1cc(NC=O)c2ncc(-c3cccc(C(F)(F)F)c3)n2c1 | -92 | . | -75 | . | . | -240 | . | . | .
COc1cccc(-c2nn(C)c3sc(C(=O)NCCCN(C)Cc4ccccc4)cc23)c1 | 1 | -5 | 1 | 4 | 4 | 88* | -17 | -10 | -17
COc1cc(/C=C2/C(=O)NN(c3ccc(Cl)c(Cl)c3)C2=O)cc([N+](=O)[O-])c1O | -2 | 13 | 3 | 0 | 2 | 12 | . | . | .
CN(C)S(=O)(=O)c1cccc(C(=O)N2CCN(Cc3ccccc3)CC2)c1 | -32 | -2 | 3 | -1 | -2 | 109* | -6 | -12 | -8
S=C1SCCCN1Cc1ccc(Cl)cc1 | -1 | . | 3 | . | . | -7 | . | . | .
CCN(CC)c1ccc(N)cc1 | 47* | . | 15 | 3 | -3 | 98* | 42* | -8 | 26
CO/C([O-])=N/c1c[n+](-c2ccc(Cl)cc2)no1 | 7 | -2 | -2 | 3 | -3 | 84* | -9 | 23 | -2
COc1cccc(C(C)(O)c2nc(-c3ccc4c(c3)OCO4)cs2)c1 (stereo not given) | 0 | . | -1 | . | . | 7 | . | . | .
CCOC(=O)c1sc(NN=C(C(=O)OC)C(=O)OC)c(C(=O)OCC)c1C | 25 | 7 | -10 | 7 | 3 | 43* | 11 | 34 | 4
COC(=O)c1sc(N)c(C(=O)OC)c1CSc1nnnn1C | 0 | -7 | 2 | 5 | 1 | 7 | . | . | .
COc1cc(Cl)c(C)cc1NC(=O)CSc1sc2c(O)cc(=O)[nH]c2c1C#N | -27 | 8 | 22 | -1 | -2 | 40* | -5 | 2 | -22
Cc1nnc(-c2cccc(Br)c2)c2cn(-c3ccccc3Cl)nc12 | 33 | -1 | 15 | -5 | 4 | 76* | 26 | -8 | 26
O=C(Nc1ccc(Br)cc1)c1cc([N+](=O)[O-])cc([N+](=O)[O-])c1 | 1 | 1 | 1 | 5 | -3 | 22 | . | . | .
NS(=O)(=O)c1ccc(N=Nc2ccc(O)c3ncccc23)cc1 | 4 | 3 | 5 | -1 | -2 | 86* | 70* | 55* | 13
Nc1sc(Cc2ccccc2)cc1C(=O)NC1CCCCC1 | 3 | . | 5 | . | . | . | . | . | .
O=C(/C=C/c1ccccc1Cl)Nc1ccc2c(c1)C(=O)NC2=O | 3 | 6 | 25 | 3 | 0 | 54* | 57* | 22 | -24
